# Measured values of several laboratories.
# Protocols differ between the studies behind these lines.
# Target: Serine/threonine-protein kinase SBK1 (SBK1, Homo sapiens, UniProt Q52WX2)
Compound,assay,conditions,remaining binding
Cc1cc(NC(=O)c2cccc(S(F)(F)(F)(F)F)c2)cc(-n2ccn3nc(-c4cccnc4)cc23)c1,"cell-free assay, competition with immobilised ligand",1 µM,100%
c1cncc(-c2cccc(Nc3nccc(NC4CCCCC4)n3)c2)c1,"binding, competition with immobilised ligand",10 µM,66%
CCCOc1ccc([C@H]2[C@H](C(=O)O)[C@@H](c3ccc4c(c3)OCO4)CN2CC(=O)Nc2c(CC)cccc2CC)cc1,"cell-free assay, competition with immobilised ligand",1 µM,78%
CN(C)c1nccc(-c2cnn3ncccc23)n1,binding,1 µM,100%
O=C(c1ccc(Nc2ncc(Cl)c(-c3cc4ccccc4s3)n2)cc1)N1CCC(N2CCCC2)CC1,"binding, competition with immobilised ligand",1 µM,52%
c1cnn2ncc(-c3ccnc(N4CCC45COC5)n3)c2c1,binding,1 µM,65%
O=C(c1ccc(Nc2nccc(-c3cc4ccccc4s3)n2)cc1)N1CCC(N2CCCC2)CC1,"binding, competition with immobilised ligand",1 µM,88%
O=C(Nc1c[nH]nc1C(=O)NC1CCNCC1)c1cc(F)cc(F)c1,"binding, competition with immobilised ligand",1 µM,100%
C[C@@H]1CCN(c2nccc(-c3cnn4ncccc34)n2)C1,binding,1 µM,85%
CO[C@@H](C)c1c(Nc2ccc([C@H](N(C)C(=O)C3CCS(=O)(=O)CC3)C(F)(F)F)cc2)cnc2cc(Cl)nn12,"cell-free assay, competition with immobilised ligand",1 µM,100%
Cc1cnc(Nc2ccc(C(=O)N3CCC(N4CCCC4)CC3)cc2)nc1-c1cc2ccccc2s1,"binding, competition with immobilised ligand",1 µM,51%
CN(c1nccc(-c2cnn3ncccc23)n1)C1CC1,binding,1 µM,100%
CN(C)CC#Cc1ccc(OCCCc2sc(N3CCc4cccc(C(=O)Nc5nc6ccccc6s5)c4C3)nc2C(=O)O)c(F)c1,"cell-free assay, competition with immobilised ligand",1 µM,100%
Cc1cnn2ncc(-c3ccnc(N(C)C)n3)c2c1,binding,1 µM,83%
Cc1c[nH]c2nccc(Oc3c(F)cc(Nc4cc(Cl)nc(N)n4)cc3F)c12,"cell-free assay, competition with immobilised ligand",0.1 µM,94%
COc1ccnn2ncc(-c3ccnc(N(C)C)n3)c12,binding,1 µM,100%
CCC(=O)N[C@H]1CC[C@@H](C(=O)N(C)c2ccc(-c3nc4ccccc4o3)cc2)C1,"cell-free assay, competition with immobilised ligand",1 µM,94%
Nc1ncc2c(n1)-c1c([nH]c3ccc(C#CC4CC4)cc13)CCCC2,"binding, competition with immobilised ligand",1 µM,100%
CNC(=O)[C@@H]1CC[C@@H](n2c(-c3ccc4cnccc4c3)nc3ccc(C(=O)NCc4cccc(C(N)=O)c4)cc32)C1,"binding, competition with immobilised ligand",1 µM,100%
C=CC(=O)N1CCC(C(=O)NCC(=O)N2CCN(c3nc(-c4cnc(N)nc4C(F)F)nc(N4CCOCC4)n3)CC2)CC1,"binding, competition with immobilised ligand",1 µM,100%
COc1cnc(Nc2cccc(S(N)(=O)=O)c2)nc1N1CCN(c2ccccc2)CC1,"binding, competition with immobilised ligand",1 µM,96%
N[C@@H]1CCN(c2nccc(-c3cnn4ncccc34)n2)C1,binding,1 µM,94%
